# Reference: ChEMBL document CHEMBL3421595, “Design and Synthesis of New α-Naphthoflavones as Cytochrome P450 (CYP) 1B1 Inhibitors To Overcome Docetaxel-Resistance Associated with CYP1B1 Overexpression” (J Med Chem, 2015)
# Key:
# [1] = tested on: MCF7; assay: Cytotoxicity against human MCF7 cells over-expressing CYP1B1 after 48 hrs by MTT assay; format: functional, cell-based; settings: MCF7, 48 h
# Summary of the method: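 CYP1B1-expressing MCF-7 (MCF-7/1B1) made by exposing parental cells to 10 nM TCDD for 96 h, with daily renewal of medium containing fresh 10 nM TCDD. Standard MTT assay, 48 h exposure to docetaxel alone or combined with a CYP1B1 inhibitor (5 or 10 μM). Wells with inhibitor alone (10 μM) served as negative control. Five concentrations, four replicate wells each, three plates.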
# [2] = tested on: MCF7; assay: Resistance index, ratio of IC50 for human MCF7 cells over-expressing CYP1B1 to IC50 for human MCF7 cells; format: functional
# [3] = tested on: MCF7; assay: Cytotoxicity against human MCF7 cells after 48 hrs by MTT assay; format: functional, cell-based; settings: MCF7, 48 h
# Summary of the method: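 MCF-7 cells grown in RPMI-1640 with 10% FBS at 37 °C, 5% CO2 and subcultured every 3 days at 1:5. Standard MTT assay with a 48 h exposure to freshly prepared docetaxel. Five concentrations per plate, four replicate wells each, three replicate plates. Viability is percent surviving cells relative to control. IC50 is the average of three parallel experiments.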
smiles,measurement,setting,value
CC(=O)O[C@@]12CO[C@@H]1C[C@H](O)[C@@]1(C)C(=O)[C@H](O)C3=C(C)[C@@H](OC(=O)[C@H](O)[C@@H](NC(=O)OC(C)(C)C)c4ccccc4)C[C@@](O)([C@@H](OC(=O)c4ccccc4)[C@H]21)C3(C)C.O.O.O [DOCETAXEL],IC50,[1],140 µM
same,Ratio IC50,[2],5
same,IC50,[3],27.6 µM
